Bioassay records deposited in PubChem BioAssay by several laboratories.
Rows were chosen to be rich in hits. Some 12% of all compounds tested hit in one or more screens of this group.
L major viab – Leishmania major promastigote growth inhibition; 9% of 200,000 active; inhibition, % at 10 µM; AID 1063; Leishmania major promastigotes, resazurin fluorescence viability; in the data active = inhibition above about 50%;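 note: promastigotes grown with compound for 44 hours at 28 °C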
Dynein transport – dynein cargo transport inhibition; 3617.4 mouse cells, GR-EGFP nuclear translocation imaging; test concentration mostly 20 µM; stimulated with dexamethasone, 1 µM; hits give low values; z-score, hits read low; 0.47% of 220,000 active;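 active = plate z-score of nuclear minus cytoplasmic receptor signal below a set negative limit, without overly bright fluorescence or cell loss, cut at about -3.5 in these data, passing the limit was not always enough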;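 note: z-score of nuclear minus cytoplasmic ring GR-EGFP intensity difference per well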
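Buffer or medium: Induction medium lacking tetracycline, stripped serum | Also added: Dexamethasone agonist, 1.0 µM final, for 30 min | Timing: 48 h induction, 1 h compound, 30 min dex at 37 °C | Detection: Formaldehyde fixation, Hoechst nuclear stain, 10x automated fluorescence imaging | Measure: Nuclear versus cytoplasmic GR-EGFP signal, averaged per well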
CHOP inhibitor – blocks CHOP induction under ER stress; 3.8% of 220,000 active; AID 2732; CHO-K1 CHOP-promoter luciferase, tunicamycin-induced, 15-18 h; inhibition, % at 10 µM;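 active = compounds that reduced the stress-induced luciferase reporter signal by more than about 70% of percent inhibition, limit read from the data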;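 note: 0% = tunicamycin plus vehicle and 100% = wells without tunicamycin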
MT stabilizer – microtubule stabilization, imaging screen; HeLa tubulin immunostaining HCS, 24 h; share of cells brighter than vehicle mean+2SD; 0.83% of 200,000 active; % tubulin-high responders, % at 10 µM;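 active = plate Z-score above 3 for both tubulin-high and condensed-nucleus cell shares, with cell loss under 80%, at 10 µM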;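 note: anti alpha tubulin signal scored within the nucleus-defined area of each cell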
Autophagy mod – alters autophagy in cells; MEF GFP-LC3 puncta imaging; test concentration mostly 10 µM; calls only at 10 µM (by protocol); 0.98% of 190,000 active; AID 463193;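 active = percentage of spot-positive cells more than 3 SD above its plate mean, without a fluorescence outlier flag or 80% toxicity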;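 note: spot-positive cell cutoff set from DMSO-treated cells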
bCat nuc transl – modulators of beta-catenin nuclear translocation; 0.3% of 190,000 active; nuclear translocation activity, % at 5 µM; HeLa beta-catenin nuclear translocation, immunofluorescence imaging;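 active = nuclear translocation activity above 50% at 5 µM, with a well cell count of 50 or more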;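 note: per-cell ratio of nuclear to cytoplasmic median beta-catenin stain intensity; plate controls were DMSO negative control for no effect and GSK-3 inhibitor IX positive control for full effect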
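Read-out: Nuclear/cytoplasmic beta-catenin signal ratio, % activation | Assay system: Human HeLa cell line | Times: 24 h compound exposure at 37°C, 5% CO2 | Signal: Fluorescence imaging of beta-catenin antibody stain plus DAPI | Dosing: 5 µM primary, 0.02–20 µM confirmation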
CHOP inh conf – confirmation of CHOP induction inhibitors; shares compounds with CHOP inhibitor; CHO-CHOP promoter luciferase reporter, tunicamycin-induced, luminescence; inhibition, % at 10 µM; 45% of 2,100 active; AID 504437;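 active = mean of three repeat readings of reporter signal inhibition above a set limit, cut at about 70% in these data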;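 note: 0% = tunicamycin plus vehicle and 100% = wells lacking tunicamycin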
Starred values were filed as active, the others as inactive; i = inactive; · = not tested or not shown.

SMILES	L major viab	Dynein transport	CHOP inhibitor	MT stabilizer	Autophagy mod	bCat nuc transl	CHOP inh conf
CN1C(=O)c2cccc(NCCCN3C(=O)c4ccccc4C3=O)c2C1=O	-2.9	0.0489	5.2	5.4	i	-4.2	·
CCOC(=O)C1C(c2ccc([N+](=O)[O-])cc2)C2C(=O)NN=C2CC1(C)O (stereo unspecified)	·	1.01	12.3	·	·	-0.1	·
CC1CCCCC1n1c(=S)[nH]c2ccccc2c1=O (stereo unspecified)	23.9	-0.837	103.0*	2.2	i	2.7	11.2
Cc1cccc(C)c1OCC(O)Cn1c2ccccc2c2ccccc21 (stereo unspecified)	17.7	-1.08	106.8*	3.1	i	3.0	-47.9
CC1=NOC(=O)/C1=C\c1ccc2c(c1)OCO2	27.8	-0.48	101.0*	2.4	i	-0.5	-30.6
Oc1cccc(Nc2nc(O)c(/C=C3\C=Nc4ccccc43)s2)c1	·	0.847	41.5	·	·	2.3	·
COc1ccc2cc(C)c3nnc(SCC(=O)Nc4nc(-c5ccc(F)cc5)cs4)n3c2c1	-1.8	0.332	105.1*	2.2	i	-0.6	6.7
O=c1c([N+](=O)[O-])c(N2CCCC2)c2ccccc2n1-c1ccccc1	-2.7	-0.471	21.3	·	i	0.2	·
COc1cc(C)ccc1S(=O)(=O)N1CCN(C23CC4CC(CC(C4)C2)C3)CC1	22.5	-0.335	105.1*	2.1	i	-1.0	12.0
O=S(=O)(/N=C(/Sc1ccccc1)c1ccccc1)c1ccccc1	-4.3	0.473	111.8*	1.5	i	·	60.4
CN(C)c1ccc(C(c2nnnn2C2CCCCC2)N2CCN(C(=O)c3ccco3)CC2)cc1 (stereo unspecified)	28.4	-0.217	·	2.0	i	·	·
Cc1ccc2[nH]c3c(c2c1)CN(C(=O)CN1CCN(C(=O)c2ccco2)CC1)CC3	·	0.139	7.8	·	·	-0.4	·
C=CCSC1=C(C#N)C(c2cccc(OC)c2)CC(=O)N1 (stereo unspecified)	1.0	1.44	35.7	3.4	i	-0.3	·
Cc1ccc(-c2nc(N3CCOCC3)sc2C(=O)N2CCCCC2)cc1	-1.5	1.17	-2.8	1.1	i	5.0	·
CCNC(=S)Nc1cccc(S(=O)(=O)Nc2ccccc2OC)c1	·	-0.821	13.6	·	·	-0.1	·
Cc1cc(NC(=O)CSc2nnc(-c3c[nH]c4ccccc34)n2-c2ccc(Cl)cc2)no1	88.8*	-0.157	105.5*	1.8	i	8.2	-19.6
CCOc1cc(/C=C2/C(=O)ON=C2C)ccc1OCc1ccc(F)cc1	32.9	-0.544	99.5*	0.7	i	1.2	124.5*
COc1cc(C)nc(NCc2ccccc2)n1	47.3	0.698	33.2	1.6	i	2.6	·
COc1ccc(CCNC(=O)CSc2ccc(-c3cccs3)nn2)cc1OC	9.3	1.45	15.6	3.3	i	0.3	·
CCCCn1c(NS(=O)(=O)c2ccccc2)c(S(=O)(=O)c2ccc(C)cc2)c2nc3ccccc3nc21	50.8*	0.482	99.4*	5.2	i	-1.4	75.5*
O=C(CCl)Nc1cn(-c2ccccc2)nc1-c1ccccc1	98.8*	1.14	106.8*	12.4	i	0.6	105.7*
CCOc1ccc(NC(=O)c2ccccc2OCC(=O)c2ccccc2)cc1	9.6	0.941	-29.2	2.4	i	·	·
O=[N+]([O-])c1ccc(/C=N/n2c(C3CCCCC3)n[nH]c2=S)cc1	0.9	0.811	105.4*	1.2	i	2.4	113.1*
Cc1ccc(S(=O)(=O)N(C)C)cc1NC(=O)[C@H](Cc1ccccc1)N1C(=O)c2ccccc2C1=O	-6.9	-0.914	-7.9	1.0	i	-3.4	·
CC/C(C)=N\Nc1nc(-c2cc3cc(OC)ccc3oc2=O)cs1	·	-1.08	-20.0	·	·	-1.3	·
